# RGS4 inh: inhibitors of human RGS4; HEK293 M3R/RGS4 inducible, Fluo-4 calcium flux; stronger effect = higher value; triggered by carbachol at its EC20; B-score at 10 µM; 0.45% of 310,000 active; AID 463165;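 active means B-score, a plate-corrected calcium signal, over three deviations above library mean, with baseline fluorescence within five deviations of library mean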;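 further: RGS4 expression induced by doxycycline in cells with stable M3 receptor; B-score is computed from the integrated fluorescence ratio over baseline after carbachol; higher B-score means a larger calcium signal and so more RGS4 inhibition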
# Target sequence (P49798 whole entry, looked up): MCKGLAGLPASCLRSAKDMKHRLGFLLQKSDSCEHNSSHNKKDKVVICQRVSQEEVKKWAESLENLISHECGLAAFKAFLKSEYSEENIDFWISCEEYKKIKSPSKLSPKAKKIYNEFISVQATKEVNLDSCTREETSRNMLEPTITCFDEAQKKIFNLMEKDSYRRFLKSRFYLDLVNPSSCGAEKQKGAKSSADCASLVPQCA
# MrgX1 agonist: human MrgX1 receptor agonism, primary screen; 0.44% of 310,000 active; MrgX1-HEK293 cells, Fluo-4 calcium fluorescence, agonist mode; stronger effect = higher value; B-score at 10 µM; AID 588627; Q96LB2;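 active means calcium response B-score plate-corrected fluorescence ratio at least 3 library SD, with starting fluorescence B-score inside 5 SD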
# Target sequence (Q96LB2 whole entry, looked up): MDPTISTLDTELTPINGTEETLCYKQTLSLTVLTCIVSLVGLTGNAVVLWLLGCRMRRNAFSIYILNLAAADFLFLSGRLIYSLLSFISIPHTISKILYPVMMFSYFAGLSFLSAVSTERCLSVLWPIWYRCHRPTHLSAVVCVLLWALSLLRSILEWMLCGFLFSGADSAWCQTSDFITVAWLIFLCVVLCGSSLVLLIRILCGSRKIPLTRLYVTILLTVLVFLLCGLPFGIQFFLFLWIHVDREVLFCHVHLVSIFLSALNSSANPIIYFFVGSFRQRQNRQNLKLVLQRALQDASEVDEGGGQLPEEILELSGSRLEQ
#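 Material: MrgX1-expressing HEK293 cells; input: 15,000 cells per well; doses: test compound given as first of three sequential additions; schedule: overnight plating before 1 h dye loading; technique: Fluo-4 NW calcium-flux fluorescence, kinetic read; evaluation: baseline-normalised fluorescence change ratio, B-scored; control set: plate-wise positive and negative controls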
# RGS4 act: RGS4 potentiation or activation | HEK293 M3R/inducible RGS4, carbachol calcium flux Fluo4; stronger effect = lower value | B-score at 10 µM | 0.92% of 310,000 active | AID 463111;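 active means B-score of the integrated calcium signal more than 4 SD below the library mean, with starting fluorescence not abnormally high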;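 further: negative B-score means reduced calcium response which marks RGS4 activation or potentiation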
#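 Also added: carbachol at ECmax as muscarinic agonist stimulus; Assay system: HEK293 cells with stable M3R and inducible RGS4; Timing: overnight RGS4 induction, 30 min dye load 37 °C, 20 min compound RT; Measured by: Fluo4-AM (2 µM) calcium-flux fluorescence, kinetic read.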
# MrgX1 antagonist: human MrgX1 receptor antagonism, primary screen; MRGX1-HEK293 calcium flux, Fluo-4, BAM8-22 antagonism; stronger effect = lower value; Q96LB2; AID 588676; B-score at 10 µM; 1.3% of 310,000 active;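 active means calcium-response B-score plate-corrected more than 3 library SD below zero, starting fluorescence within 5 deviations, no agonist response on first addition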;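 further: peak minus trough fluorescence over baseline after final BAM8-22 challenge near maximal dose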
# MrgX1 allo act: human MrgX1 positive allosteric modulation, primary screen | 0.63% of 310,000 active | Q96LB2 | AID 588675 | MrgX1-HEK293, Fluo-4 calcium flux, FDSS; stronger effect = higher value | B-score at 10 µM;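 active means plate-corrected calcium response at least 3 library SD above typical, normal starting fluorescence, not activating the receptor alone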;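 further: compound read alongside a low EC10 to EC30 dose of BAM8-22 agonist; peak minus trough fluorescence over baseline measured at the second addition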
# MrgX1 allo conf: confirmation of human MrgX1 receptor positive allosteric modulators; shares compounds with MrgX1 allo act; MrgX1-HEK293, Fluo-4 calcium fluorescence, FDSS; activation (ratio percentage), % at 10 µM; 13% of 1,200 active; AID 602413;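 active means ratio at least 3 SD above the weak peptide control, stable starting fluorescence, no direct agonism earlier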;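 further: compound followed by low BAM8-22 agonist challenge near EC20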
# HEK293 Ca flux: counter-screen for MrgX1 antagonists: effect in parental HEK293 cells. Fluo-4 calcium fluorescence, FDSS. fluorescence ratio F(max-min)/F0 at 10 µM. 2% of 4,000 active. shares compounds with MrgX1 antagonist;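 active means duplicate-averaged calcium fluorescence ratio at least three times the standard deviation of buffer wells, a nonspecific response in parental cells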
# HEK293 Ca counter: activity in parental HEK293 cells without MrgX1. fluorescence ratio F(max-min)/F0 at 10 µM. shares compounds with MrgX1 antagonist. parental HEK293 calcium flux, Fluo-4 fluorescence ratio; stronger effect = higher value. 0.4% of 4,000 active;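 active means calcium fluorescence ratio, averaged over duplicates, at least 3 SD of the buffer-well ratio, meaning a nonspecific response in receptor-free cells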;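 further: untransfected parental HEK293 lacking MrgX1 used as counterscreen for MrgX1 allosteric activators; fluorescence change taken during the second addition on a kinetic imager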
# HEK293 Ca cntr2: activity in parental HEK293 cells lacking MrgX1 receptor. fluorescence ratio F(max-min)/F0 at 10 µM. 8.7% of 4,000 active. shares compounds with MrgX1 antagonist. Fluo-4 calcium fluorescence (FDSS); stronger effect = higher value;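 active means calcium fluorescence ratio at least three times the spread of buffer wells, meaning a non-specific response in parental cells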
# * marks the source's active call; other numbers are inactive results; i = inactive; x = not tested or not shown. Only some compounds are listed: those with a hit (about 3.5% of all), similar ones and a draw of the others.
SMILES,RGS4 inh,MrgX1 agonist,RGS4 act,MrgX1 antagonist,MrgX1 allo act,MrgX1 allo conf,HEK293 Ca flux,HEK293 Ca counter,HEK293 Ca cntr2
COC(=O)CCc1c(C)c(C(=O)c2cc(F)c(F)c(F)c2F)c2ccccn12,i,i,i,i,i,x,x,x,x
CCN(CC)C(=S)SCc1csc(CC(=O)Nc2ccccc2C)n1,i,i,i,i,9.8*,i,i,i,i
Cc1nc2c(C#N)cnn2c2c1CCN(Cc1ccccc1)N2C,i,i,i,i,i,x,x,x,x
Fc1ccccc1NC(=S)N(CCN1CCCCC1)Cc1ccco1,i,i,i,i,11*,i,i,i,i
Fc1cccc2sc(Nc3nnc(-c4ccco4)o3)nc12,i,i,i,i,12*,i,i,i,i
CS(=O)(=O)Oc1ccc2c(c1)O/C(=C\c1cccnc1)C2=O,i,i,i,i,i,x,x,x,x
O=C(c1ccco1)N(CCC(c1ccccc1)c1ccco1)Cc1ccccc1 (configuration not stated),i,i,i,i,i,x,x,x,x
C=CCC1(CC=C)CCCN1C(=O)C1CCC(=O)N(CCc2ccccc2)C1 (configuration not stated),i,i,i,i,i,x,x,x,x
COc1cccc(NC(=O)CN2C(=O)COc3ccc(Cl)cc32)c1,i,i,i,i,7.7*,i,i,i,i
COc1cccc(C(=O)Nc2nnc(-c3ccc(F)cc3)o2)c1,i,i,i,i,i,x,x,x,x
CC(=Nc1cccc(C)c1)c1sc2ccccc2c1O,i,i,i,i,8.1*,i,i,i,57*
Cn1cccc1CNCC(O)c1ccccc1 (configuration not stated),i,i,i,i,i,x,x,x,x
O=C(O)CSc1ncnc2scc(-c3ccc(Br)cc3)c12,i,i,i,i,10*,i,i,i,i
CC1=NN(c2ccccc2)C(=O)/C1=C/C=C/c1ccccc1,i,i,i,i,i,x,x,x,x
COc1cccc(-n2c(SCC(N)=O)nnc2-c2c[nH]c3ccccc23)c1,i,i,i,i,6.9*,i,i,i,i
Cc1ccc(N(CN2C(=O)C3C4CCC(C4)C3C2=O)C(=O)c2ccco2)cc1 (configuration not stated),i,i,i,i,i,x,x,x,x
CSCC[C@H](NC(=O)N1CCn2c1nc1ccccc12)C(=O)N1CCCCC1,i,i,i,i,10*,i,i,i,i
O=C(Nc1nnc(SCC(=O)N2CCCCC2)s1)c1ccc(F)cc1F,i,i,i,i,6.8*,i,i,i,i
CCc1ccc(C(=O)COC(=O)c2cc([N+](=O)[O-])ccc2N2CCOCC2)cc1,i,i,i,i,i,x,x,x,x
O=C(Nc1nccs1)c1csc2c1CCCC2,i,i,i,i,12*,i,i,i,i
Cc1ccc(NC(=O)c2ccccc2Br)cc1S(=O)(=O)N(C)C,i,i,i,i,i,x,x,x,x
OCCNCCCCOc1ccc(OCc2ccccc2)cc1,i,i,i,i,i,x,x,x,x
CCOc1ccc(-c2[nH]ncc2Oc2ccccc2OCC)c(O)c1,i,i,i,i,6.7*,i,i,i,i
Cc1ccc(C)c(S(=O)(=O)N2CCN(CC(=O)NC(=O)NCc3ccccc3)CC2)c1,i,i,i,i,i,x,x,x,x
COc1ccc2[nH]c(=O)c(CN(Cc3cccnc3)Cc3nnnn3CC3CCCO3)cc2c1 (configuration not stated),i,i,i,i,26*,i,i,i,i
SMILES,RGS4 inh,MrgX1 agonist,RGS4 act,MrgX1 antagonist,MrgX1 allo act,MrgX1 allo conf,HEK293 Ca flux,HEK293 Ca counter,HEK293 Ca cntr2
O=C(CN1C(=O)/C(=C/c2ccccc2)SC1=S)N1CCN(CCc2ccccn2)CC1,i,i,i,i,i,x,x,x,x
CC1CCCCC1Nc1nc2ccc(Cl)cc2n2cnnc12 (configuration not stated),i,i,i,i,9.2*,i,i,i,i
CCN(CC)C(=O)C(=O)c1c(-c2ccccc2)[nH]c2ccccc12,i,i,i,i,15*,i,i,i,i
CCOc1ccccc1N(C(C)=O)S(=O)(=O)c1ccc(Cl)cc1,i,i,i,i,i,x,x,x,x
Cc1cc(NC(=O)c2cccc(S(=O)(=O)N3CC(c4ccccc4)CC3=O)c2)no1 (configuration not stated),i,i,i,i,8.3*,i,i,i,i
O=C(O)c1ccc2nc(-c3ccccc3)c(-c3ccccc3)nc2c1,i,i,i,i,i,x,x,x,x
Cc1sccc1C1C(C#N)=C(N)SC(N)=C1C#N,i,i,i,i,i,x,x,x,x
CCn1c(-c2ccc(N)cc2)nc2ccccc21,i,i,i,i,i,x,x,x,x
CC(=O)N1CCC2(CC1)CC(=O)c1cc(OCC(=O)N3CCOCC3)ccc1O2,i,i,i,i,i,x,x,x,x
OCC1CCCN(c2ncnc3scc(-c4ccccc4)c23)C1 (configuration not stated),i,i,i,i,6.5*,i,i,i,i
COc1cc(/C=C2/C(=N)N3C(=NC2=O)SN=C3S(=O)(=O)C(C)C)ccc1OC(=O)c1ccco1,i,i,i,i,38*,37%*,i,i,i
CC(C)C(OC(=O)c1cc2sccc2n1C)C(=O)NCC1CCCO1 (configuration not stated),i,i,i,i,i,x,x,x,x
COc1ccc(Oc2nc(C)nc3c2oc2ccccc23)cc1,i,i,i,i,14*,27%*,i,i,i
N#CC1=C(N)Oc2cc3ccccc3cc2C1c1cccnc1 (configuration not stated),i,i,i,i,i,x,x,x,x
CCNC(=O)CCSc1nnc(-c2ccco2)o1,i,i,i,i,i,x,x,x,x

# Screens deposited in PubChem by Johns Hopkins Ion Channel Center.
